Results: ChEMBL document CHEMBL4402551 (Eur J Med Chem, 2020)
The source made the active and inactive calls. The calls are words filed in the database; no cut-off is given here.

Tested on: Influenza A virus
Assay: Antiviral activity against Influenza A virus (A/Duck/Guangdong/674/2014(H5N6)) infected in chicken embryo fibroblasts assessed as protection against virus-induced cytopathic effect incubated for 48 hrs by CCK8 assay
Type: functional, organism-based
Conditions: not given
Compound `CCC(CC)O[C@@H]1C=C(C(=O)O)C[C@H](N)[C@H]1NC(C)=O` [OSELTAMIVIR CARBOXYLATE] has an EC50 of 0.43 µM.
For `CCC(CC)O[C@@H]1C=C(C(=O)NCc2cn(Cc3ccc(Br)cc3)nn2)C[C@H](N)[C@H]1NC(C)=O`, the EC50 was 2.8 µM.
Work on `CCC(CC)O[C@@H]1C=C(C(=O)NCc2cn(CC(=O)N3CCOCC3)nn2)C[C@H](N)[C@H]1NC(C)=O` yielded an EC50 of 3.78 µM.
For `CCC(CC)O[C@@H]1C=C(C(=O)NCc2cn(Cc3ccccc3Cl)nn2)C[C@H](N)[C@H]1NC(C)=O`, the EC50 was 8.6 µM.
Compound `CCC(CC)O[C@@H]1C=C(C(=O)NC(C)(C)c2cn([C@H]3C[C@H](n4cc(C)c(=O)[nH]c4=O)O[C@@H]3CO)nn2)C[C@H](N)[C@H]1NC(C)=O` has an EC50 greater than 20 µM.

Tested on: not listed separately
Assay: Inhibition of Influenza A virus (A/Duck/Guangdong/674/2014(H5N6)) Neuraminidase N6 preincubated for 10 mins followed by MUNANA substrate addition and measured after 40 mins by fluorescence method
Conditions: not given
`CCC(CC)O[C@@H]1C=C(C(=O)O)C[C@H](N)[C@H]1NC(C)=O` [OSELTAMIVIR CARBOXYLATE] showed an IC50 of 0.018 µM.
For `CCC(CC)O[C@@H]1C=C(C(=O)NCCc2cn([C@H]3C[C@H](n4cc(C)c(=O)[nH]c4=O)O[C@@H]3CO)nn2)C[C@H](N)[C@H]1NC(C)=O`, the IC50 was greater than 10 µM.
For `CCC(CC)O[C@@H]1C=C(C(=O)NCc2cn(Cc3ccc(-c4ccccc4)cc3)nn2)C[C@H](N)[C@H]1NC(C)=O`, the IC50 was 2.2 µM.
Work on `CCC(CC)O[C@@H]1C=C(C(=O)NCc2cn(Cc3ccc(Br)cc3)nn2)C[C@H](N)[C@H]1NC(C)=O` yielded an IC50 of 0.16 µM.
Compound `CCC(CC)O[C@@H]1C=C(C(=O)NCc2cn(Cc3ccccc3)nn2)C[C@H](N)[C@H]1NC(C)=O` has an IC50 of 1 µM.
In the case of `CCC(CC)O[C@@H]1C=C(C(=O)NCc2cn(CC(=O)N3CCOCC3)nn2)C[C@H](N)[C@H]1NC(C)=O`, the IC50 is reported as 0.79 µM.
With `CCC(CC)O[C@@H]1C=C(C(=O)NCc2cn(Cc3ccccc3Br)nn2)C[C@H](N)[C@H]1NC(C)=O` the IC50 was greater than 10 µM.
In the case of `CCC(CC)O[C@@H]1C=C(C(=O)NCc2cn(CSc3ccccc3)nn2)C[C@H](N)[C@H]1NC(C)=O`, the IC50 is reported as 4.59 µM.
In the case of `CCC(CC)O[C@@H]1C=C(C(=O)NC(C)(C)c2cn(Cc3ccc(Br)cc3)nn2)C[C@H](N)[C@H]1NC(C)=O`, the IC50 is reported as greater than 10 µM.
For `CCC(CC)O[C@@H]1C=C(C(=O)NCc2cn(CC(=O)N3CCCC3)nn2)C[C@H](N)[C@H]1NC(C)=O`, the IC50 was 1.4 µM.
In the case of `CCC(CC)O[C@@H]1C=C(C(=O)NCc2cn(C3CCCCC3)nn2)C[C@H](N)[C@H]1NC(C)=O`, the IC50 is reported as 2.01 µM.
With `CCC(CC)O[C@@H]1C=C(C(=O)NCc2cn(Cc3ccc(F)cc3)nn2)C[C@H](N)[C@H]1NC(C)=O` the IC50 was 3.2 µM.
Compound `CCC(CC)O[C@@H]1C=C(C(=O)NCc2cn(Cc3ccccc3Cl)nn2)C[C@H](N)[C@H]1NC(C)=O` has an IC50 of 0.13 µM.
In the case of `CCC(CC)O[C@@H]1C=C(C(=O)NCCc2cn(Cc3ccc(Br)cc3)nn2)C[C@H](N)[C@H]1NC(C)=O`, the IC50 is reported as greater than 10 µM.
`CCC(CC)O[C@@H]1C=C(C(=O)NC(C)(C)c2cn([C@H]3C[C@H](n4cc(C)c(=O)[nH]c4=O)O[C@@H]3CO)nn2)C[C@H](N)[C@H]1NC(C)=O` gave an IC50 of 0.58 µM.
In the case of `CCC(CC)O[C@@H]1C=C(C(=O)NCc2cn(CCc3ccc(Br)cc3)nn2)C[C@H](N)[C@H]1NC(C)=O`, the IC50 is reported as 6.34 µM.
For `CCC(CC)O[C@@H]1C=C(C(=O)NCc2cn(Cc3ccccc3[N+](=O)[O-])nn2)C[C@H](N)[C@H]1NC(C)=O`, the IC50 was greater than 10 µM.
`CCC(CC)O[C@@H]1C=C(C(=O)NCc2cn(Cc3cccc(Cl)c3)nn2)C[C@H](N)[C@H]1NC(C)=O` gave an IC50 of 2.56 µM.
`CCC(CC)O[C@@H]1C=C(C(=O)NCc2cn(Cc3ccc(C)cc3)nn2)C[C@H](N)[C@H]1NC(C)=O` gave an IC50 of 5.5 µM.
For `CCC(CC)O[C@@H]1C=C(C(=O)NCc2cn([C@H]3C[C@H](n4cc(C)c(=O)[nH]c4=O)O[C@@H]3CO)nn2)C[C@H](N)[C@H]1NC(C)=O`, the IC50 was 0.29 µM.
`CCC(CC)O[C@@H]1C=C(C(=O)NCc2cn(Cc3ccc([N+](=O)[O-])cc3)nn2)C[C@H](N)[C@H]1NC(C)=O` showed an IC50 of 1.17 µM.
Compound `CCC(CC)O[C@@H]1C=C(C(=O)NC(C)(C)c2cn(Cc3ccc([N+](=O)[O-])cc3)nn2)C[C@H](N)[C@H]1NC(C)=O` has an IC50 greater than 10 µM.
Compound `CCC(CC)O[C@@H]1C=C(C(=O)NCc2cn(Cc3ccc(Cl)c(F)c3)nn2)C[C@H](N)[C@H]1NC(C)=O` has an IC50 of 2.8 µM.
`CCC(CC)O[C@@H]1C=C(C(=O)NCCc2cn(Cc3ccc([N+](=O)[O-])cc3)nn2)C[C@H](N)[C@H]1NC(C)=O` gave an IC50 of 7.6 µM.
`CCC(CC)O[C@@H]1C=C(C(=O)NCc2cn(Cc3cccc(F)c3)nn2)C[C@H](N)[C@H]1NC(C)=O` showed an IC50 of 2 µM.
With `CCC(CC)O[C@@H]1C=C(C(=O)NCc2cn(CCc3ccccc3)nn2)C[C@H](N)[C@H]1NC(C)=O` the IC50 was 0.57 µM.
Work on `CCC(CC)O[C@@H]1C=C(C(=O)NCc2cn(Cc3cccc([N+](=O)[O-])c3)nn2)C[C@H](N)[C@H]1NC(C)=O` yielded an IC50 of 2.85 µM.

Tested on: Influenza A virus
Assay: Antiviral activity against Influenza A virus (A/Chicken/Hebei/LZF/2014(H5N2)) infected in chicken embryonated eggs assessed as chicken embryo survival at 10 mM incubated with virus for 1 hr followed by inoculation and measured after 72 hrs relative to control
Type: functional
Conditions: not given
Work on `CCC(CC)O[C@@H]1C=C(C(=O)O)C[C@H](N)[C@H]1NC(C)=O` [OSELTAMIVIR CARBOXYLATE] yielded an Activity of 80%.
`CCC(CC)O[C@@H]1C=C(C(=O)NCc2cn(Cc3ccc(Br)cc3)nn2)C[C@H](N)[C@H]1NC(C)=O` gave an Activity of 20%.

Tested on: Influenza A virus
Assay: Antiviral activity against Influenza A virus (A/Chicken/Hebei/LZF/2014(H5N2)) infected in chicken embryonated eggs assessed as protection against virus-induced chicken embryo death at 2.5 to 0.156 mM incubated with virus for 1 hr followed by inoculation and measured after 72 hrs
Type: functional, organism-based
Conditions: not given
With `CCC(CC)O[C@@H]1C=C(C(=O)O)C[C@H](N)[C@H]1NC(C)=O` [OSELTAMIVIR CARBOXYLATE] the Activity was “inactive”.
In the case of `CCC(CC)O[C@@H]1C=C(C(=O)NCc2cn(Cc3ccc(Br)cc3)nn2)C[C@H](N)[C@H]1NC(C)=O`, the Activity is reported as “inactive”.

Tested on: Influenza A virus
Assay: Antiviral activity against Influenza A virus (A/Chicken/China/415/2013 (H9N2)) infected in chicken embryonated eggs assessed as chicken embryo survival at 10 to 0.625 mM incubated with virus for 1 hr followed by inoculation and measured after 72 hrs relative to control
Type: functional
Conditions: not given
`CCC(CC)O[C@@H]1C=C(C(=O)O)C[C@H](N)[C@H]1NC(C)=O` [OSELTAMIVIR CARBOXYLATE] showed an Activity greater than 80%.

Tested on: Influenza A virus
Assay: Antiviral activity against Influenza A virus (A/Chicken/China/415/2013 (H9N2)) infected in chicken embryonated eggs assessed as chicken embryo survival at 10 to 0.156 mM incubated with virus for 1 hr followed by inoculation and measured after 72 hrs relative to control
Type: functional
Conditions: not given
`CCC(CC)O[C@@H]1C=C(C(=O)NCc2cn(Cc3ccc(Br)cc3)nn2)C[C@H](N)[C@H]1NC(C)=O` showed an Activity greater than 80%.

Tested on: not listed separately
Assay: Cytotoxicity against CEF after 48 hrs by CCK8 assay
Design: species or system Gallus gallus
Conditions: chicken, CEF cells
Method in brief: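 Uninfected chicken embryo fibroblasts are given compound, serially diluted 3-fold in DMEM with 1% FBS from a DMSO stock, at 37 °C and 5% CO2 for 48 h. Viability is read as A450 after 90 min with CCK-8 at 37 °C. CC50 is derived as for EC50.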
Work on `CCC(CC)O[C@@H]1C=C(C(=O)O)C[C@H](N)[C@H]1NC(C)=O` [OSELTAMIVIR CARBOXYLATE] yielded a CC50 at 48 h greater than 1000 µM.
With `CCC(CC)O[C@@H]1C=C(C(=O)NCc2cn(Cc3ccc(Br)cc3)nn2)C[C@H](N)[C@H]1NC(C)=O` the CC50 at 48 h was greater than 1000 µM.
`CCC(CC)O[C@@H]1C=C(C(=O)NCc2cn(CC(=O)N3CCOCC3)nn2)C[C@H](N)[C@H]1NC(C)=O` gave a CC50 at 48 h greater than 1000 µM.
For `CCC(CC)O[C@@H]1C=C(C(=O)NCc2cn(Cc3ccccc3Cl)nn2)C[C@H](N)[C@H]1NC(C)=O`, the CC50 at 48 h was greater than 1000 µM.
Work on `CCC(CC)O[C@@H]1C=C(C(=O)NC(C)(C)c2cn([C@H]3C[C@H](n4cc(C)c(=O)[nH]c4=O)O[C@@H]3CO)nn2)C[C@H](N)[C@H]1NC(C)=O` yielded a CC50 at 48 h greater than 1000 µM.

Tested on: Influenza A virus
Assay: Antiviral activity against Influenza A virus (A/Chicken/Hebei/LZF/2014(H5N2)) infected in chicken embryo fibroblasts assessed as protection against virus-induced cytopathic effect incubated for 48 hrs by CCK8 assay
Type: functional, organism-based
Conditions: not given
`CCC(CC)O[C@@H]1C=C(C(=O)O)C[C@H](N)[C@H]1NC(C)=O` [OSELTAMIVIR CARBOXYLATE] gave an EC50 of 0.18 µM.
`CCC(CC)O[C@@H]1C=C(C(=O)NCc2cn(Cc3ccc(Br)cc3)nn2)C[C@H](N)[C@H]1NC(C)=O` gave an EC50 of 0.43 µM.
Work on `CCC(CC)O[C@@H]1C=C(C(=O)NCc2cn(CC(=O)N3CCOCC3)nn2)C[C@H](N)[C@H]1NC(C)=O` yielded an EC50 of 1 µM.
`CCC(CC)O[C@@H]1C=C(C(=O)NCc2cn(Cc3ccccc3Cl)nn2)C[C@H](N)[C@H]1NC(C)=O` gave an EC50 of 0.47 µM.
In the case of `CCC(CC)O[C@@H]1C=C(C(=O)NC(C)(C)c2cn([C@H]3C[C@H](n4cc(C)c(=O)[nH]c4=O)O[C@@H]3CO)nn2)C[C@H](N)[C@H]1NC(C)=O`, the EC50 is reported as 0.53 µM.

Tested on: Influenza A virus
Assay: Antiviral activity against Influenza A virus (A/goose/Guangdong/SH7/2013(H5N1)) infected in chicken embryo fibroblasts assessed as protection against virus-induced cytopathic effect incubated for 48 hrs by CCK8 assay
Type: functional, organism-based
Conditions: not given
For `CCC(CC)O[C@@H]1C=C(C(=O)O)C[C@H](N)[C@H]1NC(C)=O` [OSELTAMIVIR CARBOXYLATE], the EC50 was 0.22 µM.
`CCC(CC)O[C@@H]1C=C(C(=O)NCc2cn(Cc3ccc(Br)cc3)nn2)C[C@H](N)[C@H]1NC(C)=O` gave an EC50 of 2.45 µM.
Compound `CCC(CC)O[C@@H]1C=C(C(=O)NCc2cn(CC(=O)N3CCOCC3)nn2)C[C@H](N)[C@H]1NC(C)=O` has an EC50 of 3.1 µM.
Work on `CCC(CC)O[C@@H]1C=C(C(=O)NCc2cn(Cc3ccccc3Cl)nn2)C[C@H](N)[C@H]1NC(C)=O` yielded an EC50 of 3.32 µM.
`CCC(CC)O[C@@H]1C=C(C(=O)NC(C)(C)c2cn([C@H]3C[C@H](n4cc(C)c(=O)[nH]c4=O)O[C@@H]3CO)nn2)C[C@H](N)[C@H]1NC(C)=O` gave an EC50 of 6.28 µM.
